Reference: ChEMBL document CHEMBL4706773, “Discovery of Novel PTP1B Inhibitors Derived from the BH3 Domain of Proapoptotic Bcl-2 Proteins with Antidiabetic Potency” (ACS Med Chem Lett, 2021)
Peptide text beside a SMILES is read from it. * marks the point of attachment. Palmitoyl = CCCCCCCCCCCCCCCC(=O)*

Experiments:
[1] = target: T1, Tyrosine-protein phosphatase non-receptor type 1 (Homo sapiens, UniProt P18031); experiment: Binding affinity to recombinant human PTP1B measured by Surface plasmon resonance assay
T1 sequence (P18031 whole entry): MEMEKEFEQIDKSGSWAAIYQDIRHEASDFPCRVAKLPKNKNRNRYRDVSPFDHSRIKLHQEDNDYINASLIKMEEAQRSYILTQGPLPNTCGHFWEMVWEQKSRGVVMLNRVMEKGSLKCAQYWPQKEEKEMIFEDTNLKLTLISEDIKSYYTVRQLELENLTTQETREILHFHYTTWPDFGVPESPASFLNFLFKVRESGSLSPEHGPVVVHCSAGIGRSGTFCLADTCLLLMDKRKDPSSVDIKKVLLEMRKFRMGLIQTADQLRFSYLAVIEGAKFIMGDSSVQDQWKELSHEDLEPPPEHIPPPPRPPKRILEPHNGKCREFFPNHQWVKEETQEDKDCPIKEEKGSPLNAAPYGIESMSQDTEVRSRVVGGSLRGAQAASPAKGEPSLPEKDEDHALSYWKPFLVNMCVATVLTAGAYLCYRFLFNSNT

[2] = tested on: Mus musculus; experiment: Antidiabetic activity in diabetic db/db C57BL/K mouse assessed as decrease in blood glucose at 0.5 umol/kg, sc qd for 7 days measured at 1 hr post-last drug dosing by blood glucose meter analysis; format: functional; conditions: 168 h, time 7 day
Method in brief: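 Diabetic db/db mice received a daily s.c. dose (0.5 or 2 μmol/kg) or vehicle for one week. Blood glucose was compared at baseline and at 1 week, and the value is the percent decrease of blood glucose. Liraglutide was the positive control.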

[3] = target: T2, Tyrosine-protein phosphatase non-receptor type 1 (Homo sapiens) (UniProt P18031); experiment: Inhibition of PTP1B in human insulin resistant HepG2 cells assessed as induction of 2-NBDG uptake incubated with compound for 24 hrs followed by treatment with insulin for 30 mins and later incubated with 2-NBDG for 30 mins by fluorimetric method; format: cell-based; conditions: dose 0.1-10 µM, time 25.0 hrs
T2 sequence (whole entry): T1 sequence (P18031 whole entry)
Method in brief: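 HepG2 cells were made insulin-resistant with palmitic acid, then treated 24 h with test agents at several concentrations. Vehicle was equal-volume DMSO. Mean ± SD, n = 4, compared with vehicle.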

[4] = target: T1, Tyrosine-protein phosphatase non-receptor type 1; experiment: Inhibition of recombinant N-terminal His-tagged human PTP1B (E2 to N321) expressed in Escherichia coli expression system assessed by dephosphorylation of substrate pNPP measured for 4 mins by plate reader analysis
[5] = target: T2, Tyrosine-protein phosphatase non-receptor type 1 (Homo sapiens); experiment: Binding affinity to recombinant human PTP1B assessed as off-rate constant, Koff measured by Surface plasmon resonance assay
[6] = target: T2, Tyrosine-protein phosphatase non-receptor type 1 (Homo sapiens); experiment: Binding affinity to recombinant human PTP1B assessed as on-rate constant, Kon measured by Surface plasmon resonance assay

Row | Compound | Kd [1] | inhibition [3] | IC50 [4] | Kd ([1]; read-out: Kd) | K [5] | K [6] | also measured
1 | CCCCCCCCCCCCCCCC(=O)N[C@@H](Cc1ccc(O)cc1)C(=O)NCC(=O)N[C@@H](CCCNC(=N)N)C(=O)N[C@@H](CCC(=O)O)C(=O)N[C@@H](CC(C)C)C(=O)N[C@@H](CCCNC(=N)N)C(=O)N[C@@H](CCCNC(=N)N)C(=O)N[C@@H](CCSC)C(=O)N[C@@H](CO)C(=O)N[C@@H](CC(=O)O)C(=O)N[C@@H](CCC(=O)O)C(=O)N[C@@H](Cc1ccccc1)C(=O)O (Palmitoyl-YGRELRRMSDEF-OH) | Not Active |  |  |  |  |  | 
2 | CCCCCCCCCCCCCCCC(=O)N[C@@H](CCC(=O)NCCCC[C@H](NC(=O)[C@H](C)NC(=O)[C@H](C)NC(=O)[C@H](CCC(N)=O)NC(=O)CNC(=O)[C@H](CCC(=O)O)NC(=O)[C@H](CC(C)C)NC(=O)[C@H](Cc1ccc(O)cc1)NC(=O)[C@H](CO)NC(=O)[C@H](CO)NC(=O)[C@@H](NC(=O)[C@H](CC(=O)O)NC(=O)[C@H](CO)NC(=O)[C@@H](NC(=O)[C@H](Cc1ccccc1)NC(=O)[C@@H](NC(=O)CNC(=O)[C@H](CCC(=O)O)NC(=O)[C@H](C)NC(=O)[C@@H](N)Cc1cnc[nH]1)[C@@H](C)O)[C@@H](C)O)C(C)C)C(=O)N[C@@H](CCC(=O)O)C(=O)N[C@@H](Cc1ccccc1)C(=O)N[C@H](C(=O)N[C@@H](C)C(=O)N[C@@H](Cc1c[nH]c2ccccc12)C(=O)N[C@@H](CC(C)C)C(=O)N[C@H](C(=O)N[C@@H](CCCNC(=N)N)C(=O)NCC(=O)N[C@@H](CCCNC(=N)N)C(=O)NCC(=O)O)C(C)C)[C@@H](C)CC)C(=O)O [LIRAGLUTIDE] |  |  |  |  |  |  | inhibition in vivo at 0.5 µmol/kg [2]: 72.6%
3 | H-STKKLSECLKRIGDELDSNM-OH |  | Dose-dependent effect | 5250 nM | 86.3 nM | 8.39 10^-4/s | 9.73 10^3/M.s | 
4 | H-WAREIGAQLRRMADDLNAQY-OH |  | Dose-dependent effect | 6840 nM | 105 nM | 1.52 10^-4/s | 1.45 10^4/M.s | 

Further lines, with some results ahead:

Row | Kd [1] | inhibition [3] | IC50 [4] | Kd ([1]; read-out: Kd) | K [5] | K [6] | Compound | also measured
5 | Not Active |  |  |  |  |  | CCCCCCCCCCCCCCCC(=O)N[C@@H](CS)C(=O)N[C@@H](C)C(=O)N[C@H](C(=O)N[C@@H](CCC(N)=O)C(=O)N[C@@H](CC(C)C)C(=O)N[C@@H](CCCNC(=N)N)C(=O)N[C@@H](CCCNC(=N)N)C(=O)N[C@@H](Cc1ccccc1)C(=O)NCC(=O)N[C@@H](CC(=O)O)C(=O)N[C@@H](CCCCN)C(=O)N[C@@H](CC(C)C)C(=O)O)[C@@H](C)O (Palmitoyl-CATQLRRFGDKL-OH) | 
6 | Not Active |  |  |  |  |  | CCCCCCCCCCCCCCCC(=O)N[C@H](C(=O)N[C@@H](C)C(=O)N[C@@H](CCCNC(=N)N)C(=O)N[C@@H](CCCCN)C(=O)N[C@@H](CC(C)C)C(=O)N[C@@H](CCC(N)=O)C(=O)N[C@@H](CS)C(=O)N[C@H](C(=O)N[C@@H](C)C(=O)N[C@@H](CC(=O)O)C(=O)N[C@@H](CCC(N)=O)C(=O)N[C@@H](Cc1ccccc1)C(=O)O)[C@@H](C)CC)[C@@H](C)CC (Palmitoyl-IARKLQCIADQF-OH) | 
